Converted amounts (≈) assume the structure as drawn.
Tests used:
U-251 = test: Cytotoxicity against human U251 cells assessed as growth inhibition at 10 uM after 48 hrs by sulphorhodamine B assay; type: functional; settings: U-251, 48 h, read-out: GI
How it was run: (§1)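 NCI-60 one-dose screen per the NCI Drug Evaluation Branch protocol. Cells given a single 10 µM concentration with 48 h continuous exposure. Growth estimated by sulphorhodamine B protein assay. Result expressed as percentage growth inhibition relative to untreated growth.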

HCT-116 = test: Cytotoxicity against human HCT116 cells assessed as growth inhibition at 10 uM after 48 hrs by sulphorhodamine B assay; type: functional; settings: HCT-116, 48 h, read-out: GI; how it was run: as §1
SK-MEL-5 = test: Cytotoxicity against human SK-MEL-5 cells assessed as growth inhibition at 10 uM after 48 hrs by sulphorhodamine B assay; type: functional; settings: SK-MEL-5, 48 h, read-out: GI; how it was run: as §1
OVCAR-4 = test: Cytotoxicity against human OVCAR4 cells assessed as growth inhibition at 10 uM after 48 hrs by sulphorhodamine B assay; type: functional; settings: OVCAR-4, 48 h, read-out: GI; how it was run: as §1
M14 = test: Cytotoxicity against human M14 cells assessed as growth inhibition at 10 uM after 48 hrs by sulphorhodamine B assay; type: functional; settings: M14, 48 h, read-out: GI; how it was run: as §1
SF-268 = test: Cytotoxicity against human SF268 cells assessed as growth inhibition at 10 uM after 48 hrs by sulphorhodamine B assay; type: functional; settings: SF-268, 48 h, read-out: GI; how it was run: as §1
MOLT-4 = test: Cytotoxicity against human MOLT4 cells assessed as growth inhibition at 10 uM after 48 hrs by sulphorhodamine B assay; type: functional; settings: MOLT-4, 48 h, read-out: GI; how it was run: as §1
HCT-15 = test: Cytotoxicity against human HCT15 cells assessed as growth inhibition at 10 uM after 48 hrs by sulphorhodamine B assay; type: functional; settings: HCT-15, 48 h, read-out: GI; how it was run: as §1
MCF7 = test: Cytotoxicity against human MCF7 cells assessed as growth inhibition at 10 uM after 48 hrs by sulphorhodamine B assay; type: functional; settings: MCF7, 48 h, read-out: GI; how it was run: as §1
CAKI-1 = test: Cytotoxicity against human Caki1 cells assessed as growth inhibition at 10 uM after 48 hrs by sulphorhodamine B assay; type: functional; settings: CAKI-1, 48 h, read-out: GI; how it was run: as §1
SR = test: Cytotoxicity against human SR cells assessed as growth inhibition at 10 uM after 48 hrs by sulphorhodamine B assay; type: functional; settings: read-out: GI; how it was run: as §1
NCI-H522 = test: Cytotoxicity against human NCI-H522 cells assessed as growth inhibition at 10 uM after 48 hrs by sulphorhodamine B assay; type: functional; settings: NCI-H522, 48 h, read-out: GI; how it was run: as §1
LOX IMVI = test: Cytotoxicity against human LOXIMVI cells assessed as growth inhibition at 10 uM after 48 hrs by sulphorhodamine B assay; type: functional; settings: read-out: GI; how it was run: as §1
DU-145 = test: Cytotoxicity against human DU145 cells assessed as growth inhibition at 10 uM after 48 hrs by sulphorhodamine B assay; type: functional; settings: DU-145, 48 h, read-out: GI; how it was run: as §1
A549 = test: Cytotoxicity against human A549 cells assessed as growth inhibition at 10 uM after 48 hrs by sulphorhodamine B assay; type: functional; settings: A549, 48 h, read-out: GI; how it was run: as §1
SK-MEL-2 = test: Cytotoxicity against human SK-MEL-2 cells assessed as growth inhibition at 10 uM after 48 hrs by sulphorhodamine B assay; type: functional; settings: SK-MEL-2, 48 h, read-out: GI; how it was run: as §1
K562 = test: Cytotoxicity against human K562 cells assessed as growth inhibition at 10 uM after 48 hrs by sulphorhodamine B assay; type: functional; settings: K562, 48 h, read-out: GI; how it was run: as §1
MDA-MB-468 = test: Cytotoxicity against human MDA-MB-468 cells assessed as growth inhibition at 10 uM after 48 hrs by sulphorhodamine B assay; type: functional; settings: MDA-MB-468, 48 h, read-out: GI; how it was run: as §1
T47D = test: Cytotoxicity against human T47D cells assessed as growth inhibition at 10 uM after 48 hrs by sulphorhodamine B assay; type: functional; settings: read-out: GI; how it was run: as §1
A498 = test: Cytotoxicity against human A498 cells assessed as growth inhibition at 10 uM after 48 hrs by sulphorhodamine B assay; type: functional; settings: A498, 48 h, read-out: GI; how it was run: as §1
OVCAR-5 = test: Cytotoxicity against human OVCAR5 cells assessed as growth inhibition at 10 uM after 48 hrs by sulphorhodamine B assay; type: functional; settings: OVCAR-5, 48 h, read-out: GI; how it was run: as §1
[1] = Cytotoxicity against human EKVX cells assessed as growth inhibition at 10 uM after 48 hrs by sulphorhodamine B assay; type: functional; settings: read-out: GI; how it was run: as §1
Hs-578T = test: Cytotoxicity against human Hs578T cells assessed as growth inhibition at 10 uM after 48 hrs by sulphorhodamine B assay; type: functional; settings: read-out: GI; how it was run: as §1
SK-OV-3 = test: Cytotoxicity against human SKOV3 cells assessed as growth inhibition at 10 uM after 48 hrs by sulphorhodamine B assay; type: functional; settings: SK-OV-3, 48 h, read-out: GI; how it was run: as §1
IGROV-1 = test: Cytotoxicity against human IGROV1 cells assessed as growth inhibition at 10 uM after 48 hrs by sulphorhodamine B assay; type: functional; settings: IGROV-1, 48 h, read-out: GI; how it was run: as §1
PC-3 = test: Cytotoxicity against human PC3 cells assessed as growth inhibition at 10 uM after 48 hrs by sulphorhodamine B assay; type: functional; settings: PC-3, 48 h, read-out: GI; how it was run: as §1
RPMI-8226 = test: Cytotoxicity against human RPMI8226 cells assessed as growth inhibition at 10 uM after 48 hrs by sulphorhodamine B assay; type: functional; settings: RPMI-8226, 48 h, read-out: GI; how it was run: as §1
NCI-H23 = test: Cytotoxicity against human NCI-H23 cells assessed as growth inhibition at 10 uM after 48 hrs by sulphorhodamine B assay; type: functional; settings: NCI-H23, 48 h, read-out: GI; how it was run: as §1
SNB-75 = test: Cytotoxicity against human SNB75 cells assessed as growth inhibition at 10 uM after 48 hrs by sulphorhodamine B assay; type: functional; settings: SNB-75, 48 h, read-out: GI; how it was run: as §1
CCRF-CEM = test: Cytotoxicity against human CCRF-CEM cells assessed as growth inhibition at 10 uM after 48 hrs by sulphorhodamine B assay; type: functional; settings: read-out: GI; how it was run: as §1
HOP-92 = test: Cytotoxicity against human HOP92 cells assessed as growth inhibition at 10 uM after 48 hrs by sulphorhodamine B assay; type: functional; settings: HOP-92, 48 h, read-out: GI; how it was run: as §1
[2] = Displacement of methyl green from DNA (unknown origin) after 24 hrs
How it was run: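 DNA-methyl green complex was stirred in 0.05 M Tris-HCl pH 7.5 with 7.5 mmol MgSO4 at 37 °C for 24 h. Compound was dried down from EtOH in tubes and the DNA-methyl green solution added. A630 was read initially and after 24 h dark incubation at room temperature, corrected and normalized to untreated complex. IC50 is the concentration giving a 50% absorbance decrease; mean ± SD, n = 6.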

UO-31 = test: Cytotoxicity against human UO31 cells assessed as growth inhibition at 10 uM after 48 hrs by sulphorhodamine B assay; type: functional; settings: UO-31, 48 h, read-out: GI; how it was run: as §1
UACC-62 = test: Cytotoxicity against human UACC62 cells assessed as growth inhibition at 10 uM after 48 hrs by sulphorhodamine B assay; type: functional; settings: UACC-62, 48 h, read-out: GI; how it was run: as §1
HT-29 = test: Cytotoxicity against human HT-29 cells assessed as growth inhibition at 10 uM after 48 hrs by sulphorhodamine B assay; type: functional; settings: HT-29, 48 h, read-out: GI; how it was run: as §1

SMILES: CC1CCCc2c1nc1nc(SCC(=O)c3ccccc3)nc(N)c1c2-c1ccc(Cl)cc1 (stereo not given)
- inhibition of growth at 10 µM (U-251): 21.5%
- inhibition of growth at 10 µM (HCT-116): 38.4%
- inhibition of growth at 10 µM (SK-MEL-5): 67%
- inhibition of growth at 10 µM (OVCAR-4): 20%
- inhibition of growth at 10 µM (M14): 35%
- inhibition of growth at 10 µM (SF-268): 23.7%
- inhibition of growth at 10 µM (MOLT-4): 44.6%
- inhibition of growth at 10 µM (HCT-15): 71.5%
- inhibition of growth at 10 µM (MCF7): 30%
- inhibition of growth at 10 µM (CAKI-1): 11.8%
- inhibition of growth at 10 µM (SR): < 10%
- inhibition of growth at 10 µM (NCI-H522): 17.5%
- inhibition of growth at 10 µM (LOX IMVI): 14.6%
- inhibition of growth at 10 µM (DU-145): 17%
- inhibition of growth at 10 µM (A549): 17.6%
- inhibition of growth at 10 µM (SK-MEL-2): 14.5%
- inhibition of growth at 10 µM (K562): 27.7%
- inhibition of growth at 10 µM (MDA-MB-468): 22.9%
- inhibition of growth at 10 µM (T47D): 72.6%
- inhibition of growth at 10 µM (A498): 21.2%
- inhibition of growth at 10 µM (OVCAR-5): 10%
- inhibition of growth at 10 µM [1]: 26.7%
- inhibition of growth at 10 µM (Hs-578T): 38.2%
- inhibition of growth at 10 µM (SK-OV-3): < 10%
- inhibition of growth at 10 µM (IGROV-1): < 10%
- inhibition of growth at 10 µM (PC-3): 66.8%
- inhibition of growth at 10 µM (RPMI-8226): 69.2%
- inhibition of growth at 10 µM (NCI-H23): 24.7%
- inhibition of growth at 10 µM (SNB-75): < 10%
- inhibition of growth at 10 µM (CCRF-CEM): 60.1%
- inhibition of growth at 10 µM (HOP-92): 90%
- IC50 [2]: 0.061 µg/mL (≈ 0.128 µM)
- inhibition of growth at 10 µM (UO-31): 63%
- inhibition of growth at 10 µM (UACC-62): 70.8%
- inhibition of growth at 10 µM (HT-29): 21.5%

SMILES: CCSc1nc(N)c2c(-c3ccc(Cl)cc3)c3c(nc2n1)C(C)CCC3 (stereo not given)
- inhibition of growth at 10 µM (U-251): 13.6%
- inhibition of growth at 10 µM (HCT-116): 18.8%
- inhibition of growth at 10 µM (SK-MEL-5): < 10%
- inhibition of growth at 10 µM (OVCAR-4): 26.8%
- inhibition of growth at 10 µM (M14): < 10%
- inhibition of growth at 10 µM (SF-268): < 10%
- inhibition of growth at 10 µM (MOLT-4): 32.5%
- inhibition of growth at 10 µM (HCT-15): 18.8%
- inhibition of growth at 10 µM (MCF7): < 10%
- inhibition of growth at 10 µM (CAKI-1): < 10%
- inhibition of growth at 10 µM (SR): 37.9%
- inhibition of growth at 10 µM (NCI-H522): 21.9%
- inhibition of growth at 10 µM (LOX IMVI): < 10%
- inhibition of growth at 10 µM (DU-145): < 10%
- inhibition of growth at 10 µM (A549): 18.1%
- inhibition of growth at 10 µM (SK-MEL-2): < 10%
- inhibition of growth at 10 µM (K562): 32.4%
- inhibition of growth at 10 µM (MDA-MB-468): 30.8%
- inhibition of growth at 10 µM (T47D): 39.5%
- inhibition of growth at 10 µM (A498): 21.7%
- inhibition of growth at 10 µM (OVCAR-5): 12.3%
- inhibition of growth at 10 µM [1]: 12.3%
- inhibition of growth at 10 µM (Hs-578T): 14.2%
- inhibition of growth at 10 µM (SK-OV-3): 15.2%
- inhibition of growth at 10 µM (IGROV-1): 39%
- inhibition of growth at 10 µM (PC-3): 25.3%
- inhibition of growth at 10 µM (RPMI-8226): 33.8%
- inhibition of growth at 10 µM (NCI-H23): 15.3%
- inhibition of growth at 10 µM (SNB-75): 33%
- inhibition of growth at 10 µM (CCRF-CEM): 28.4%
- inhibition of growth at 10 µM (HOP-92): 35.2%
- IC50 [2]: 0.127 µg/mL (≈ 0.33 µM)
- inhibition of growth at 10 µM (UO-31): 59%
- inhibition of growth at 10 µM (UACC-62): 21.8%
- inhibition of growth at 10 µM (HT-29): 27.7%

— ChEMBL document CHEMBL2375313, “Synthesis, in vitro antitumor evaluation and DNA-binding study of novel tetrahydroquinolines and some derived tricyclic and tetracyclic ring systems” (Eur J Med Chem, 2013)
